Only some compounds are listed: those with a hit (about 5.9% of all), similar ones and a draw of the others.
KDM4C inh – KDM4C (human) demethylase inhibition; 96,000 compounds, 0.15% hits; inhibition, % at 12.5 µM; AID 720574; GST-KDM4C 2-372, H3K9me3 peptide, LANCE TR-FRET;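 active = mean replicate inhibition above about 25%, with at least 55% of replicates also reaching it, limit read from the data, passing the limit was not always enough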
Target sequence (Q9H3R0 2-372 limits assumed): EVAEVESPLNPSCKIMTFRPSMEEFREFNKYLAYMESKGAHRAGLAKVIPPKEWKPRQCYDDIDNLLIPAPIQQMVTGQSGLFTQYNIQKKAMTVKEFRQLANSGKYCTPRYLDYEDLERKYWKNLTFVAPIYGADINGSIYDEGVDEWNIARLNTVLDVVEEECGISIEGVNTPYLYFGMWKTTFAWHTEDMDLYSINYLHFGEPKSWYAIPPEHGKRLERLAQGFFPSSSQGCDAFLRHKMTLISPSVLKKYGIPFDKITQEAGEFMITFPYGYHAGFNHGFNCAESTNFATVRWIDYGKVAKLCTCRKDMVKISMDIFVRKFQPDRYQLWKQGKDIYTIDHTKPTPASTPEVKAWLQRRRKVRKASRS
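Test system – GST-tagged GASC-1 (JMJD2C) catalytic fragment, aa 2-372 · Medium – HEPES buffer, pH 7.5, plus ascorbate · Reagent – H3K9me3 peptide with Fe(II)/2OG · Compound – one test concentration per compound · Timing – 30 min reaction, 60 min detection, RT · Technique – TR-FRET with Eu antibody and ULight streptavidin, EDTA stop · Read-out basis – inhibition from TR-FRET ratio decrease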
IDH1 R132H inh – IDH1 R132H (human) inhibition | IDH1 R132H reductase, diaphorase/resazurin fluorescence, 60 min | inhibition, % at 10 µM | 70,000 compounds, 0.18% hits | AID 624101; in the data active = inhibition above about 34%
T cruzi growth – T. cruzi proliferation inhibition | AID 624255 | T. cruzi beta-gal in NIH3T3, GalScreen luminescence, 90 h | 77,000 compounds, 5.9% hits | inhibition, % at 8.34 µM;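 active = mean inhibition above about 93%, with at least 55% of replicates each passing it, limit read from the data, passing the limit was not always enough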
Pf Dd2 growth – blocks growth of Plasmodium falciparum Dd2 parasites; activity change, % at 10 µM; AID 1159554; P. falciparum Dd2 growth, SYBR Green, 72 h; active compounds read low; 94,000 compounds, 2.3% hits; in the data active = activity change below about -80%
A number is an active result; n = inactive; x = not tested or not shown.

SMILES	KDM4C inh	IDH1 R132H inh	T cruzi growth	Pf Dd2 growth
OC[C@@H]1CC[C@@H]2O[C@H](CCc3ccc(C#Cc4ccccc4)cc3)[C@H](n3cc(-c4ccccc4)nn3)C[C@@H]2O1	x	x	x	-84
COc1ccc(CN(C)C[C@H]2Oc3ccc(NS(=O)(=O)c4ccc(C)cc4)cc3CC(=O)N([C@@H](C)CO)C[C@H]2C)cc1	n	n	x	n
COc1ccc(Cl)cc1N(CC(=O)Nc1ccc(I)cc1)S(C)(=O)=O	x	n	x	x
C[C@@H]1CN([C@@H](C)CO)S(=O)(=O)c2ccc(C#C[C@@H](C)O)cc2O[C@@H]1CN(C)Cc1ccncc1	n	x	n	n
C[C@H](CO)N1C[C@H](C)[C@H](CN(C)C(=O)Nc2ccc(F)cc2)Oc2ncc(-c3cccc(C(F)(F)F)c3)cc2C1=O	n	n	109	n
C[C@@H]1CCCCO[C@H](CN(C)CC2CC2)[C@H](C)CN([C@H](C)CO)C(=O)c2cc(NC(=O)c3ccccc3)ccc2O1	n	x	n	-81
O=C(NC1CCCC1)N1CCCCN2[C@H](CO)[C@@H](c3ccc(/C=C/c4ccccc4)cc3)[C@H]2C1	n	x	n	n
COc1ccc2c3c([nH]c2c1)[C@H](CO)N(Cc1cc(F)ccc1F)CC31CCN(C(=O)C2CCC2)CC1	n	x	x	-88
Cc1ccc(S(=O)(=O)N(C)C[C@H]2OCCCC[C@H](C)Oc3ccc(NC(=O)Nc4ccc(F)cc4)cc3C(=O)N([C@H](C)CO)C[C@@H]2C)cc1	n	n	x	n
COc1ccc2c3c([nH]c2c1)[C@@H](CO)N(Cc1ccncc1)CC31CCN(Cc2ccc(-c3ccccn3)cc2)CC1	n	x	x	-90.8
COc1ccc2c3c(n(C)c2c1)[C@@H](CO)N(C(=O)c1ccc(F)cc1)CC31CN(CC2CCOCC2)C1	n	x	x	-88
CCCC#Cc1ccc([C@H]2[C@H](C#N)N(C(=O)C3CCC3)[C@H]2CO)cc1	n	x	n	n
CN(C)C(=O)c1ccc(-c2ccc([C@H]3[C@@H](CO)N4CCCCN(S(C)(=O)=O)C[C@H]34)cc2)cc1	n	x	n	n
COc1ccc2c3c(n(C)c2c1)[C@@H](CO)N(C(=O)c1ccc(F)cc1)CC31CN(C(=O)Nc2ccc(F)cc2)C1	n	x	x	-89
CN(C)c1ccc2c3c(ccc(N(C)C)c13)[C@](O)(C(F)(F)F)O[C@]2(O)C(F)(F)F	x	n	x	x
COC(=O)c1cc(NC(=O)COc2c(C)cc(Cl)cc2Cl)cc(C(=O)OC)c1	x	n	x	x
Cc1noc(C)c1S(=O)(=O)Nc1ccc2c(c1)C(=O)N([C@@H](C)CO)C[C@@H](C)[C@@H](CN(C)S(=O)(=O)c1ccc(Cl)cc1)OCCCC[C@H](C)O2	n	x	n	-92.0
COc1ccc(-c2ccc([C@@H]3[C@H](CO)N4CCCCN(S(=O)(=O)c5cccs5)C[C@@H]34)cc2)cc1	n	x	n	n
COc1c2c(cc3oc(CO[C@@H]4O[C@H](CO)[C@@H](O)[C@H](O)[C@H]4O)cc(=O)c13)OC(C(C)(C)O)C2 (stereo not given in full)	x	n	x	x
O=S(=O)(c1cccs1)N1CCCCN2[C@@H](CO)[C@@H](c3ccc(Br)cc3)[C@@H]2C1	n	x	n	n
C[C@@H]1CCCCO[C@@H](CN(C)C(=O)C2CCCCC2)[C@H](C)CN([C@H](C)CO)C(=O)c2cc(NC(=O)Nc3ccc4c(c3)OCO4)ccc2O1	n	n	107	n
COc1ccc(CN(C)C[C@@H]2Oc3ccc(NC(=O)CCCCCC(=O)Nc4ccccc4N)cc3CC(=O)N([C@H](C)CO)C[C@@H]2C)cc1	n	n	x	-85
CC(=O)N1CCCCN2[C@H](CO)[C@H](c3ccc(C#Cc4ccccc4F)cc3)[C@H]2C1	n	x	n	n
CC(C)CC#Cc1ccc2c(c1)O[C@@H](CN(C)Cc1ccc3c(c1)OCO3)[C@H](C)CN([C@@H](C)CO)S2(=O)=O	x	n	n	-81.3
CCC(=O)N1CC2(CCN(C(=O)Nc3ccccc3F)CC2)c2c([nH]c3cc(OC)ccc23)[C@H]1CO	n	x	x	-90
SMILES	KDM4C inh	IDH1 R132H inh	T cruzi growth	Pf Dd2 growth
COc1cccc(S(=O)(=O)N2CCC3(CC2)CN(C(=O)Nc2ccc(F)cc2)[C@@H](CO)c2[nH]c4cc(OC)ccc4c23)c1	n	x	x	n
Cc1ccc(Cl)cc1NC(=O)CC(C(=O)O)N(C)C (stereo not given)	x	n	x	x
COCC(=O)N(C)C[C@H]1Oc2ncc(C#CC(C)(C)O)cc2C(=O)N([C@@H](C)CO)C[C@H]1C	27	n	n	n
CCCNC[C@@H]1[C@@H](c2ccc(C3=CCCC3)cc2)[C@@H](CO)N1C(=O)C1CCCC1	n	x	x	-92
CCOC(=O)c1c(-c2ccccc2)csc1NC(=O)c1cccc(OC(C)=O)c1	x	n	x	x
COc1ccc2c3c([nH]c2c1)[C@H](CO)N(C(C)=O)CC31CCN(C(=O)Nc2ccccc2F)CC1	n	x	x	-89
CN(C)CC(=O)N1CCCCN2[C@H](CO)[C@@H](c3ccc(-c4cccnc4)cc3)[C@H]2C1	n	x	n	n
COc1cccc(-c2cccc(-c3nc(C(=O)NCc4ccc(Oc5ccccc5)cc4)cc4c3[C@@H](CCO)N(S(=O)C(C)(C)C)C4)c2)c1 (stereo not given in full)	n	x	x	-84
CN([NH2+][O-])c1cc(O)ccc1O	x	69	x	x
COc1ccc2c3c([nH]c2c1)[C@H](CO)N(C(=O)Nc1ccc(F)cc1)CC31CCN(S(=O)(=O)c2ccccc2)CC1	n	x	x	-88
CC1CC(=O)C2=C(C1)C(Cl)C(O)C1(O)C2C(=O)c2cccc(O)c2C1O (stereo not given)	x	n	x	x
Cc1ccccc1N1C(=O)CC(SCC(=O)Nc2ccccc2)C1=O (stereo not given)	x	n	x	x
Cc1ccc(S(=O)(=O)Nc2ccc3c(c2)C(=O)N([C@@H](C)CO)C[C@H](C)[C@@H](CN(C)S(=O)(=O)c2ccc(Cl)cc2)OCCCC[C@H](C)O3)cc1	n	n	n	-86.1
COc1ccc2c3c(n(C)c2c1)[C@H](CO)N(C(=O)Nc1ccc(F)cc1)CC31CCN(S(=O)(=O)c2cccc(F)c2)CC1	n	x	x	-88
Cc1ccc(S(=O)(=O)N(C)C[C@@H]2OCCCC[C@H](C)Oc3ccc(NC(=O)Nc4ccc(F)cc4)cc3C(=O)N([C@@H](C)CO)C[C@@H]2C)cc1	n	n	x	-82.7
C[C@H]1CN([C@@H](C)CO)C(=O)Cc2cc(NC(=O)c3ccncc3)ccc2O[C@H]1CN(C)Cc1ccc(C(=O)Nc2ccccc2N)cc1	n	x	n	n
CN(C)C(=O)C[C@@H]1C[C@@H]2c3cc(NC(=O)Nc4ccccc4)ccc3O[C@@H]2[C@@H](CO)O1	31.7	73.4	n	n
CCn1c(SCc2nc3ccccc3c(=O)[nH]2)nnc1-c1ccc(Cl)cc1	x	n	x	x
CCC(C)C(O)C(C)(O)/C=C/C1=CC2=C(Cl)C(=O)C(C)(O)C(OC(C)=O)C2CO1 (stereo not given)	x	n	x	x
COc1ccc2c3c(n(C)c2c1)[C@@H](CO)N(C(=O)Nc1ccc(F)cc1)CC31CN(Cc2ccccc2F)C1	n	x	x	-88
COc1ccc(-c2ccccc2[C@H]2[C@@H](CO)N(C(=O)C3CCOCC3)[C@H]2C#N)cc1	n	x	x	-87
COc1ccc(CN(C)C[C@H]2Oc3ccc(NS(=O)(=O)c4ccc(C)cc4)cc3CC(=O)N([C@H](C)CO)C[C@@H]2C)cc1	n	n	x	n
Cc1cc(=O)[nH]c(SC(C)C(=O)Nc2ccc(Cl)cc2)n1 (stereo not given)	x	n	x	x
